Measurements from ChEMBL document CHEMBL1157892, “Cucurbitacin E as a new inhibitor of cofilin phosphorylation in human leukemia U937 cells” (Bioorg Med Chem Lett, 2010).
Calls of active or inactive are those of the source. The calls are words filed in the database; no cut-off is given here.

Columns and labels:
[1] = molecular target: Signal transducer and activator of transcription 3 (Homo sapiens) (UniProt P40763); experiment: Inhibition of STAT3 phosphorylation in human U937 cells at 100 uM after 24 hrs by Western blotting; format: cell-based; conditions: U-937
Sequence of Signal transducer and activator of transcription 3 (Homo sapiens) (P40763 whole entry): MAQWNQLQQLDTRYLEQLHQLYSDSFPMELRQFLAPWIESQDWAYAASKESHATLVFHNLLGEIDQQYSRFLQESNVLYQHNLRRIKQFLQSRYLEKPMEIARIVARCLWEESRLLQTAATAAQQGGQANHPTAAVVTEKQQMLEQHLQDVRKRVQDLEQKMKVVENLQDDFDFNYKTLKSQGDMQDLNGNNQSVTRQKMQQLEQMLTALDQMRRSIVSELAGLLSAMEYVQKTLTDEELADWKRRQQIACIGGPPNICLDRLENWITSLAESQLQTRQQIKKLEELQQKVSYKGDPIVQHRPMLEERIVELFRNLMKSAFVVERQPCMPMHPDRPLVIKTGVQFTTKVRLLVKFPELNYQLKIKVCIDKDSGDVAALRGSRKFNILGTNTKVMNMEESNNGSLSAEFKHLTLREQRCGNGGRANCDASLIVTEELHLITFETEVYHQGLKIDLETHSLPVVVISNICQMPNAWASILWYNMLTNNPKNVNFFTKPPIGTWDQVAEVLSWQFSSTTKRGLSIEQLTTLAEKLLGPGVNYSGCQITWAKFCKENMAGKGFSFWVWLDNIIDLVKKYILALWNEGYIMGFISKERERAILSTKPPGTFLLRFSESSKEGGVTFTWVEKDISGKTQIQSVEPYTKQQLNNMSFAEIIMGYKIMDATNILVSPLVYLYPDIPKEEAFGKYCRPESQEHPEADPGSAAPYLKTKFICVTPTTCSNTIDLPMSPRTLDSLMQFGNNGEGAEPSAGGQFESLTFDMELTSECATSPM
Method in brief: (§1)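 U937 cells at 5.0 × 10⁴ cells/mL treated 24 h and lysed with phosphatase and protease inhibitors. 60 µg protein per lane run on 10% SDS–PAGE. Western blots probed with rabbit anti-phospho-STAT3 and anti-STAT3 (1:1000), then HRP anti-rabbit (1:5000), with ECL detection.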

[2] = molecular target: Signal transducer and activator of transcription 3 (Homo sapiens) (UniProt P40763); experiment: Inhibition of STAT3 phosphorylation in human U937 cells at 10 uM after 24 hrs by Western blotting; format: cell-based; conditions: U-937; method in brief: as §1
U-937 [3] = experiment: Cell cycle arrest in human U937 cells assessed as increase of cell population at G2/M phase at 100 nM after 24 hrs using propidium iodide staining by flow cytometry relative to control; format: functional
Method in brief: (§2)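 U937 cells at 5.0 × 10⁴ cells/mL treated 24 h, pelleted, fixed in ice-cold ethanol overnight at −20 °C, treated with DNase-free RNase (0.25 mg/mL) at 37 °C for 30 min, then stained with propidium iodide. DNA content read by flow cytometry, 20,000 cells per sample. G0/G1, S and G2/M fractions compared with untreated control.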

U-937 [4] = experiment: Cell cycle arrest in human U937 cells assessed as reduction of cell population at S phase at 100 nM after 24 hrs using propidium iodide staining by flow cytometry relative to control; format: functional; set-up: scale not given: the % may be the effect or the level left; method in brief: as §2
U-937 [5] = experiment: Cell cycle arrest in human U937 cells assessed as reduction of cell population at G0/G1 phase at 100 nM after 24 hrs using propidium iodide staining by flow cytometry relative to control; format: functional; set-up: scale not given: the % may be the effect or the level left; method in brief: as §2
[6] = molecular target: T1, LIM domain kinase 1/2 (Homo sapiens) (UniProt P53671+P53667); experiment: Inhibition of LIMK1/2 phosphorylation in human U937 cells at 0.1 to 100 nM after 24 hrs by Western blotting; format: cell-based; conditions: U-937
T1 sequence (P53667 whole entry, looked up, the tested form may be a part): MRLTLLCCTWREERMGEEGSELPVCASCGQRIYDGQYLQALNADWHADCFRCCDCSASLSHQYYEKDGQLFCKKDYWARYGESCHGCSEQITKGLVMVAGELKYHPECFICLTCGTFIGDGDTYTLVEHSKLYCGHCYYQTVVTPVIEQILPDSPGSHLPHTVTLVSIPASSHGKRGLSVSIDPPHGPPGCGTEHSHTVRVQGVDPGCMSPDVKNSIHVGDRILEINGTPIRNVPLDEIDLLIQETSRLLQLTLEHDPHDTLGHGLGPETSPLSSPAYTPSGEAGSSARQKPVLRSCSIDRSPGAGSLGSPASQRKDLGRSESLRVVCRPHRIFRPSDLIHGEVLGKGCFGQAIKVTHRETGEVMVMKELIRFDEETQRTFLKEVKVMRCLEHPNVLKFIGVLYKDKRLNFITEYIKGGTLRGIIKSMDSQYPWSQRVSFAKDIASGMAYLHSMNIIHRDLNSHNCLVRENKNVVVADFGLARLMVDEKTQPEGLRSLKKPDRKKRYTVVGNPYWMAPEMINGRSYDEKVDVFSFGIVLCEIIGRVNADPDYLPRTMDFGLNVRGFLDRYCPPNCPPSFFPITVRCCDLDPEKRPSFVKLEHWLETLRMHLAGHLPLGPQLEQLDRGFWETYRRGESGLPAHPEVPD
T1 sequence (P53671 whole entry, looked up, the tested form may be a part): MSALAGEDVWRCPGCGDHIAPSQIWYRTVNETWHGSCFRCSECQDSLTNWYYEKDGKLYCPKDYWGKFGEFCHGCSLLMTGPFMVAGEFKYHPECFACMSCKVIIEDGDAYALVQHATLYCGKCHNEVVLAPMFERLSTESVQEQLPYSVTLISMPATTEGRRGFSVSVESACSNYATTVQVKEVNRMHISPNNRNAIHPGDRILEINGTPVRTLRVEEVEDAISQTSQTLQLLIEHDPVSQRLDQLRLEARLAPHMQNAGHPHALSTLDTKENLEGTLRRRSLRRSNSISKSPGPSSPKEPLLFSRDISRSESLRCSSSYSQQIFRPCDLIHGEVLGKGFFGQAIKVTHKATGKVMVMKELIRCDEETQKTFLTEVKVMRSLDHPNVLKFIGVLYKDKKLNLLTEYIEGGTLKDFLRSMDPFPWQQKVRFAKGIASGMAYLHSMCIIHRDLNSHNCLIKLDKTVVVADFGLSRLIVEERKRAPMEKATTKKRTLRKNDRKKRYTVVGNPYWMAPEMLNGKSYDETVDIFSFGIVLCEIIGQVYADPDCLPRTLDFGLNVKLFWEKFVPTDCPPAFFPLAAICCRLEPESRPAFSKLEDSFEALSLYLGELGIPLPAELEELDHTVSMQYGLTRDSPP
Method in brief: (§3)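 U937 cells at 5.0 × 10⁴ cells/mL treated 24 h, then lysed with phosphatase and protease inhibitors. Equal protein loaded on SDS–PAGE. Blots probed 1 h with rabbit antibodies (1:1000) to phospho-cofilin, phospho-LIMK1/2, cofilin and β-actin in T-TBS. Detection with HRP anti-rabbit (1:5000) and ECL.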

HT-1080 [7] = experiment: Cytotoxicity against human HT1080 cells after 72 hrs by WST-8 assay; format: functional, cell-based; conditions: HT-1080, 72 h
Method in brief: (§4)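 Cells seeded at 5.0 × 10³ cells/100 µL/well in RPMI-1640 and exposed to compounds for 68 h. WST-8 was then added for a further 4 h. Formazan absorbance read at 450 nm (reference 655 nm). Percent inhibition calculated and IC50 read graphically from the curve.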

U-937 [8] = experiment: Cytotoxicity against human U937 cells after 72 hrs by WST-8 assay; format: functional, cell-based; conditions: U-937, 72 h; method in brief: as §4
HT-1080 [9] = experiment: Decrease of F to G actin ratio in human HT1080 cells at 100 nM after 24 hrs; format: functional, cell-based
Method in brief: (§5)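 HT1080 cells seeded at 1.0 × 10⁴ cells/100 µL/well and treated 24 h at 37 °C. Cells fixed in 4% formaldehyde, permeabilized with cold methanol and blocked. F-actin stained with Alexa 350 phalloidin and G-actin with Alexa 488 DNase I, each 15 min at rt in the dark. Fluorescence read at ex 355/em 405 and ex 480/em 520 nm. Results are mean of n = 4; Dunnett's test against control.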

Cofilin-1 (Homo sapiens) = Cofilin-1 (Homo sapiens) (UniProt P23528); experiment: Inhibition of cofilin phosphorylation in human U937 cells after 24 hrs by Western blotting; format: cell-based; conditions: U-937; method in brief: as §3
Sequence of Cofilin-1 (Homo sapiens) (P23528 whole entry): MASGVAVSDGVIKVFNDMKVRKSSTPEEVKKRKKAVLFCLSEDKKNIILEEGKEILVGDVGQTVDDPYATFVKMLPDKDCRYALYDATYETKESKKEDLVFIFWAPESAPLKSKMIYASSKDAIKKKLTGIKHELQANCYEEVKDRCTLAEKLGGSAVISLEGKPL

HL-60 = experiment: Cytotoxicity against human HL60 cells after 72 hrs by WST-8 assay; format: functional, cell-based; conditions: HL-60, 72 h; method in brief: as §4
[10] = molecular target: T1, LIM domain kinase 1/2 (Homo sapiens); experiment: Inhibition of LIMK1/2 phosphorylation in human U937 cells at 0.1 to 1000 nM after 24 hrs by Western blotting; format: cell-based; conditions: U-937; method in brief: as §3
HT-1080 [11] = experiment: Decrease of F to G actin ratio in human HT1080 cells at 1000 nM after 24 hrs; format: functional, cell-based; method in brief: as §5

Row | SMILES | Activity [1] | Activity [2] | Activity (U-937 [3]) | Activity (U-937 [4]) | Activity (U-937 [5]) | Activity [6] | IC50 (HT-1080 [7]) | IC50 (U-937 [8]) | Activity (HT-1080 [9]) | Activity (Cofilin-1 (Homo sapiens)) | IC50 (HL-60) | Activity [10] | Activity (HT-1080 [11])
1 | CC(=O)OC(C)(C)/C=C/C(=O)[C@](C)(O)[C@H]1[C@H](O)C[C@@]2(C)[C@@H]3CC=C4[C@H](C[C@H](O)C(=O)C4(C)C)[C@]3(C)C(=O)C[C@]12C | Active | inactive | – | – | – | – | – | – | – | – | – | – | –
2 | CC(=O)OC(C)(C)/C=C/C(=O)[C@](C)(O)[C@H]1[C@H](O)C[C@@]2(C)[C@@H]3CC=C4[C@@H](C=C(O)C(=O)C4(C)C)[C@]3(C)C(=O)C[C@]12C [CUCURBITACIN E] | – | inactive | 34.2% | 28.1% | 37.7% | inactive | 0.04 µM | 0.016 µM | Active | Dose-dependent effect | 0.018 µM | – | –
3 | CC(C)(O)/C=C/C(=O)[C@](C)(O)[C@H]1[C@H](O)C[C@@]2(C)[C@@H]3CC=C4[C@@H](C=C(O)C(=O)C4(C)C)[C@]3(C)C(=O)C[C@]12C [CUCURBITACIN I] | – | – | – | – | – | inactive | – | – | – | Dose-dependent effect | – | inactive | Active
